Assay results of several laboratories.
Protocols differ between the studies behind these lines.
Target: Tyrosine-protein kinase receptor UFO (AXL, Homo sapiens, UniProt P30530)
One construct used (P30530 26-894): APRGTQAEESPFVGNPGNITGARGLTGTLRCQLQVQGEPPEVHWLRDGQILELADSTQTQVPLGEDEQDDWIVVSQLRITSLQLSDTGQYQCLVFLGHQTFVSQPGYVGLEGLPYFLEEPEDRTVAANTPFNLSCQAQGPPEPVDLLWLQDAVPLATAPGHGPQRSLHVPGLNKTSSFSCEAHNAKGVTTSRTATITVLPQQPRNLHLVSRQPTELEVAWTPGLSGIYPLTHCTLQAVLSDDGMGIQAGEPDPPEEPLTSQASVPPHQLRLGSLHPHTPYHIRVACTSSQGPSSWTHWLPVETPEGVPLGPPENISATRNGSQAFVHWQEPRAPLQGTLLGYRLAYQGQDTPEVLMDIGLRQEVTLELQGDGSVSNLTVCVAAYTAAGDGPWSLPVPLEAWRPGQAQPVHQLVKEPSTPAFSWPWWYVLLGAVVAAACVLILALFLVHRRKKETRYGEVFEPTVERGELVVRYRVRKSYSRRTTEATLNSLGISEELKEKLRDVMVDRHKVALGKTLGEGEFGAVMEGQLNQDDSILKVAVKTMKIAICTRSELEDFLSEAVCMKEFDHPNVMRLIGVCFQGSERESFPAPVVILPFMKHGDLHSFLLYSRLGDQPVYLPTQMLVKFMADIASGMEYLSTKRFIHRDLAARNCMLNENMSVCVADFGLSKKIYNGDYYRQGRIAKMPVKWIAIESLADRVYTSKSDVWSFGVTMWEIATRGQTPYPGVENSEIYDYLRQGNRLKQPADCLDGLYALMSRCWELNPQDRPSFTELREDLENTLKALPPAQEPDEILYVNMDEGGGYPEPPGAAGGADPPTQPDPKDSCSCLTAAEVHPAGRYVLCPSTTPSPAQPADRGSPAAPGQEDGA

`O=C(NCCCN1CCOCC1)c1ccc(Nc2nccc(-c3cc4ccccc4s3)n2)cc1` has a remaining binding of 38% (binding, competition with immobilised ligand; 1 µM).
`CC1CCCN1c1nccc(-c2cnn3ncccc23)n1` (stereo not drawn) gave a remaining binding of 100% (binding; 1 µM).
`O=C(NCCCN1CCOCC1)c1ccc(Nc2ncc(Cl)c(-c3ccc(Cl)s3)n2)cc1` gave a remaining binding of 76% (binding, competition with immobilised ligand; 1 µM).
`N[C@@H]1CCN(c2nccc(-c3cnn4ncccc34)n2)C1` gave a remaining binding of 100% (binding; 1 µM).
The remaining binding of `CCN1CCN(Cc2ccc(C(=O)Nc3ccc(C)c(Oc4ccc5c(c4)CC(=O)N5)c3)cc2C(F)(F)F)CC1` is reported as 98% (binding, competition with immobilised ligand; 1 µM).
`C[C@@H](c1cccc(C#N)c1)n1cc(Cl)cc(C(N)=O)c1=N` gave a remaining binding of 100% (cell-free assay, competition with immobilised ligand; 1 µM).
`O=C(c1ccc(Nc2ncc(Cl)c(-c3ccc(Cl)s3)n2)cc1)N1CCC(N2CCCC2)CC1` has a remaining binding of 28% (binding, competition with immobilised ligand; 1 µM).
With `CCOC(=O)c1cc2cc(-c3cc(C(=O)NCc4ccc(C(=O)O)cc4)nn3C)ccc2[nH]1` the remaining binding was 89% (cell-free assay, competition with immobilised ligand; 0.1 µM).
For `c1cncc(-c2cccc(Nc3nccc(NC4CCCCC4)n3)c2)c1`, the remaining binding was 4% (binding, competition with immobilised ligand; 10 µM).
`CNC(=O)[C@@H]1CC[C@@H](n2c(-c3ccc4cnccc4c3)nc3ccc(C(=O)NCc4cccc(C(N)=O)c4)cc32)C1` gave a remaining binding of 99% (binding, competition with immobilised ligand; 1 µM).
For `N#Cc1ccccc1CSc1nnc2c(n1)[nH]c1ccccc12`, the remaining binding was 65% (binding, competition with immobilised ligand; 10 µM).
For `CN(C)c1nccc(-c2cnn3ncccc23)n1`, the remaining binding was 100% (binding; 1 µM).
With `COc1cnc(Nc2cccc(S(N)(=O)=O)c2)nc1N1CCN(c2ccccc2)CC1` the remaining binding was 68% (binding, competition with immobilised ligand; 1 µM).
With `c1cnn2ncc(-c3ccnc(N4CCC45COC5)n3)c2c1` the remaining binding was 74% (binding; 1 µM).
For `CNC(=O)c1ccc(Nc2ncc(C(F)(F)F)c(NCc3nccnc3N(C)S(C)(=O)=O)n2)cc1`, the remaining binding was 51% (cell-free assay, competition with immobilised ligand; 0.1 µM).
`C[C@H]1CCN(c2nccc(-c3cnn4ncccc34)n2)C1` gave a remaining binding of 49% (binding; 1 µM).
`NS(=O)(=O)c1cc(NC(=O)C2(c3ccccc3Cl)CC2)ccc1Oc1cccc(Cl)c1` gave a remaining binding of 89% (cell-free assay, competition with immobilised ligand; 1 µM).
`CN(c1nccc(-c2cnn3ncccc23)n1)C1CC1` gave a remaining binding of 78% (binding; 1 µM).
`C[C@H](c1ccc(F)cc1)N(Cc1cccc(C(=O)O)c1)C(=O)c1cnc2ccccc2c1` gave a remaining binding of 100% (cell-free assay, competition with immobilised ligand; 1 µM).
The remaining binding of `C[C@@H]1CN(c2ccc3ncc(-c4ccc5[nH]nc(C6CC6)c5c4)n3n2)C[C@H](C)O1` is reported as 95% (binding, competition with immobilised ligand; 50 nM).
The remaining binding of `CCCCN(CCCC)C(=O)CN1C[C@H](c2cc(OC)c3c(c2)OCO3)[C@@H](C(=O)O)[C@@H]1CC(C)(C)CCC` is reported as 100% (cell-free assay, competition with immobilised ligand; 1 µM).
`O=C(NCC1CCOCC1)c1n[nH]cc1NC(=O)c1c(F)cccc1F` gave a remaining binding of 91% (binding, competition with immobilised ligand; 1 µM).
`COc1cccc(CNC(=O)c2nc3scc(COCc4ccc(C(=O)O)cc4)c3c(=O)[nH]2)c1` has a remaining binding of 84.2% (cell-free assay, competition with immobilised ligand; 1 µM).
For `Nc1ncc2c(n1)-c1c([nH]c3ccc(C#CC4CC4)cc13)CCCC2`, the remaining binding was 87% (binding, competition with immobilised ligand; 1 µM).
